Screening data (PubChem BioAssay)
APP 5'UTR act: APP 5'UTR luciferase reporter activation; activation, % at 2 µM; AID 1276; 190,000 tested, 1% active; SH-SY5Y APP 5'UTR luciferase reporter, luminescence; zero percent = DMSO vehicle wells;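 active means activation above a set limit, based on mean plus 3 SD of controls, cut at about 140% in these data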
Wee1 degr inh: blocks degradation of human Wee1 kinase; AID 1321; HeLa Luc-Wee1K328M stability, luciferase luminescence; 100% = proteasome inhibitor MG132 effect; reporter increase, % at 5 µM; 220,000 tested, 1.2% active; P30291;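 active means activation above the mean of all tested compounds plus 3 SD, set per screening run, cut at about 8.8% in these data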;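 further: cells exposed to compound for 20 h before luminescence read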
Target sequence (P30291 whole entry K328M): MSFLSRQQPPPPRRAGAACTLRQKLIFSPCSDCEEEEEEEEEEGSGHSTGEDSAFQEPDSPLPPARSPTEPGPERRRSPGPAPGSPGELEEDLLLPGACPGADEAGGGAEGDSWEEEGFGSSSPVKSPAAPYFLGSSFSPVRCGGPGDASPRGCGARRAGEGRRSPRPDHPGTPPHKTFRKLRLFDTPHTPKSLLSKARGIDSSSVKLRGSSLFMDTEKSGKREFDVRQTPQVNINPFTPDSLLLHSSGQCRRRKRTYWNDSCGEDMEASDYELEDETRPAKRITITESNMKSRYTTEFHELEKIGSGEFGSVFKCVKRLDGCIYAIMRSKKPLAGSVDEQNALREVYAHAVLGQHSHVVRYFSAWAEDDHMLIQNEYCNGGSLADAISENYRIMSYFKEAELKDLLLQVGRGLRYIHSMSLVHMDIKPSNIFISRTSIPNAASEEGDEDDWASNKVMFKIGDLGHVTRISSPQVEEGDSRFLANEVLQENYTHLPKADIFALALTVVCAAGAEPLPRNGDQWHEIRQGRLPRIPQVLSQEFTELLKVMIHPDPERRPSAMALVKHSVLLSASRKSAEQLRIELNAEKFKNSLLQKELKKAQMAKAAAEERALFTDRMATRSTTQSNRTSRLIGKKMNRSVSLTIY
MDM2 E3 inh: blocks human Mdm2 ubiquitin ligase activity; 210,000 tested, 0.11% active; AID 1230; cell-based MDM2 ubiquitination luciferase reporter, 2 h; 0 = plate control, 100 = twice control, blank-subtracted; Q00987; signal enhancement, % at 5 µM;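 active means signal enhancement of 30% or more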;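 further: luminescence tracks abundance of the self-degrading MDM2-luciferase fusion protein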
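test system = mammalian cells stably expressing self-ubiquitinating, self-degrading MDM2 E3–luciferase fusion | quantity = 2000 cells/well | incubation = cell settling 4 h, compound treatment 2 h, both 37 °C | signal = luminescence with SteadyLite reagent, 15 min at room temperature | evaluation = % enhancement relative to plate controls after blank subtraction | benchmarks = plate controls and plate blanks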
STAT1 activator: STAT1 signaling activation; 200,000 tested, 2.6% active; AID 932; activation (% of control), % at 5.5 µM; NIH 3T3 STAT1-luciferase reporter, IFN-gamma, luminescence; 100% = IFN-gamma alone, no compound;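 active means activation above the screen-wide mean activation plus 3 SD, cut at about 130% in these data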
NF-kB expr up: NF-kB expression increase, human neuronal cells | fold change at 12.5 µM | 190,000 tested, 1.6% active | AID 1239 | NF-kB reporter expression; hits give high values; in the data active means fold change above about 3.3
p97 inhibitor: human p97 ATPase inhibition; P55072; recombinant p97 ATPase, Kinase-Glo ATP luminescence, 3 h; inhibition, % at 8 µM; 220,000 tested, 0.42% active; in the data active means inhibition above about 15%
A number is an active result; . = inactive; / = not tested or not shown. Most compounds without a hit are left out; they make up all but 4.6% or so of the library.

SMILES	APP 5'UTR act	Wee1 degr inh	MDM2 E3 inh	STAT1 activator	NF-kB expr up	p97 inhibitor
CSc1ccc(NC(=O)c2cccnc2)cc1C#N	.	8.8	.	.	.	.
COc1cc(/C=N/NC(=O)c2cc(-c3c(C)nn(-c4ccccc4)c3C)n[nH]2)ccc1O	.	.	.	209.2	.	.
O=c1cc(-c2ccc(O)cc2)oc2ccc(O)cc12	.	.	.	150	4.1	.
Clc1ccc(-c2nnc(N3CCCC3)nn2)cc1	.	.	.	137	4.6	.
O=C(NC1CCCCC1)c1ccc(S(=O)(=O)c2ccccc2)cc1	.	.	.	.	.	.
Cc1cccc(-n2ncc3c(N4CC(C)CC(C)C4)ncnc32)c1 (stereo not drawn)	/	.	.	133.2	.	.
COc1ccc(C(=O)NN/C(C)=C/C(=O)C(F)(F)C(F)(F)C(F)(F)F)cc1	.	.	/	.	.	.
O=C(O)c1ccc(Oc2cccc([N+](=O)[O-])c2)cc1C(=O)O	.	.	.	.	4.28	.
O=C(CCSCc1ccc(Cl)cc1)NCc1cccnc1	.	.	.	.	.	.
OCCNc1nc(Nc2ccccc2)nc2ccccc12	.	.	.	.	.	.
Cc1cc(-c2cccs2)n[nH]1	.	.	.	.	.	.
Cc1ccccc1C(=O)NC(CC(C)C)C(=O)OCc1cc(=O)n2cc(Br)ccc2n1 (stereo not drawn)	.	.	.	138	3.5	.
O=c1sc(Nc2ccccc2)nc2ccsc12	.	.	.	136.8	.	.
C/C(=N\NC(=O)C(N)=O)c1ccc(NC(=O)c2cccs2)cc1	.	.	.	137.2	.	.
O=C(O)c1ccc(Nc2cnc3ccccc3n2)cc1	.	.	.	131	.	.
O=C1C(=O)N(c2ccc(O)cc2)C(c2ccccc2[N+](=O)[O-])/C1=C(\O)c1ccccc1 (stereo not drawn)	/	.	.	/	/	.
c1ccc2c(Oc3ccc4c(c3)OCO4)nncc2c1	.	.	.	138	4.3	.
CC(C)(C)c1csc(NC(=O)Nc2ccccc2)n1	.	.	.	136.5	4.94	.
Cc1c(/C(O)=C2/C(=O)C(=O)N(CCN3CCOCC3)C2c2cccs2)cnn1-c1ccccc1 (stereo not drawn)	.	.	/	143	.	.
c1ccc(-c2nnc(SCCC3OCCCO3)o2)cc1	.	.	.	.	3.38	.
CCN1c2ccccc2-c2nc3ccccc3n2C1c1cccnc1 (stereo not drawn)	.	.	.	.	.	.
CCNC(=O)NCc1c(C)c(C)n(Cc2ccccc2)c1-n1cccc1	.	.	.	.	.	.
COc1ccccc1-n1nnnc1SCc1ccccc1	.	.	.	.	.	.
Cc1ccc(OCc2nc(-c3ccccn3)no2)cc1	138.8	.	.	.	5.1	.
NC(=O)c1ccc2nc(NC(=O)c3ccc(N)cc3)sc2c1	.	.	.	142	.	.
SMILES	APP 5'UTR act	Wee1 degr inh	MDM2 E3 inh	STAT1 activator	NF-kB expr up	p97 inhibitor
O=C(O)c1cnc2ccccc2n1	.	.	.	.	.	.
Cc1cccc(-c2nnc(-c3ccccc3)o2)c1	.	.	.	132	.	.
O/C(=C\c1ccc2ccccc2n1)c1ccc(O)cc1O	158	.	.	.	8.1	.
Cc1ccc(-n2ncc3c(NCc4ccccc4)ncnc32)cc1	.	.	.	136.5	.	.
Cc1ccc(NC(=O)Nc2nc3ccccc3s2)cc1NC(=O)Nc1nc2ccccc2s1	/	.	.	/	/	.
COc1ccc(C(=S)Nc2ccc(C)cc2)cc1	.	.	.	133	.	.
O=C(Nc1ccc(Cl)cn1)c1cccc(F)c1	.	.	.	146.1	3.56	.
CN=c1scc(-c2ccccc2F)n1/N=C(\C)c1cccnc1	186.4	.	.	131.8	5.97	.
CN(C)/C=C/C(=O)c1ccc(Br)s1	.	.	.	.	.	.
Clc1ccccc1CSc1ncn(-c2ccccc2)n1	.	.	.	130.7	.	.
Clc1ccc(-c2nnc(CNC3CC3)o2)cc1	.	.	.	.	.	.
N/C(=N\OC(=O)c1cccs1)c1ccc(Cl)cc1	/	.	.	/	/	.
CC(=O)Nc1cccc(NC(=O)CSc2nnnn2-c2ccc3c(c2)OCO3)c1	/	.	/	/	/	.
COc1ccc(-c2noc(CSc3ccccc3)n2)cc1OC	.	.	.	129.7	.	.
CC(=O)Nc1ccc(C(=O)OCc2ccccc2Cl)cc1	.	.	.	.	.	.
O=C(CSc1ncnc2ccccc12)c1cccs1	139.2	.	.	.	4.57	.
Cc1ccn2cc(-c3cc4ccccc4oc3=O)nc2c1	.	.	.	.	5.42	.
O=C(CN(c1cccc(Cl)c1)S(=O)(=O)c1ccc(Cl)cc1)N1CCc2ccccc2C1	.	.	.	.	.	.
CCN(CC)c1ccc(/C=C(\C#N)c2ccccn2)cc1	160.1	.	.	.	.	.
CCCOc1ccc(C(=O)NCC(C)(C)N2CCOCC2)cc1	.	.	.	.	.	.
COc1ccc(/C(N)=N/OC(=O)c2cccs2)cc1	/	10.0	.	/	/	.
Cc1ccc(-c2noc(-c3ccoc3C)n2)cc1	.	.	.	154	.	.
O=C(CCc1nnc(-c2ccsc2)o1)N1CCc2c(Cl)cccc2C1	.	.	.	129	.	.
CCc1ccc(C2NC(=S)NC3=C2C(=O)N(c2ccccc2OC)C(c2ccc(CC)cc2)N3)cc1 (stereo not drawn)	/	.	.	.	.	.
COC(=O)c1ccc(CO/N=C2\CCCc3nonc32)cc1	.	.	.	139	.	.
SMILES	APP 5'UTR act	Wee1 degr inh	MDM2 E3 inh	STAT1 activator	NF-kB expr up	p97 inhibitor
COc1cccc(C(=O)Nc2cccc3c2ccc2cccn23)c1	.	.	.	.	.	.
CC/C(=N/O)C(=O)c1ccc(Br)cc1	.	.	.	.	.	.
CCCC(=O)Nc1nc2ccc3nc(C)sc3c2s1	.	.	.	.	.	.
CCOc1ccc(NC(=O)CNC(=O)COc2ccccc2)cc1	.	.	.	.	.	.
CCNc1nc(C)c2cc(Br)c(=O)n(CC)c2n1	.	.	.	139	.	.
O=C(OCC(=O)N1CCOCC1)c1ccccc1SCC(=O)N1CCCC1	.	.	.	.	.	.
Cc1cc(C)cc(C(=O)NN2CCN(C)CC2)c1	.	.	.	.	.	.
